Measurements reported in ChEMBL document CHEMBL1148284, “Antagonist analogue of 6-[3'-(1-adamantyl)-4'-hydroxyphenyl]-2-naphthalenecarboxylic acid (AHPN) family of apoptosis inducers that effectively blocks AHPN-induced apoptosis but not cell-cycle arrest” (2004).
Calls of active or inactive are those of the source. No cut-off for these calls is given here.

What was measured:
[1] = system: HL-60; experiment: Induction of apoptosis in HL60R leukemia cells after 24 hr r treatment at 0.1E-6M; format: functional, Homo sapiens
Procedure, shortened: (§1)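 Cells exposed to agonist in medium with 0.1% Me2SO vehicle: HL-60R for 24 h, MDA-MB-231 for 96 h. Cells fixed and stained with acridine orange; apoptotic nuclei scored by nuclear fragmentation in 200-cell fields. Percent apoptosis is the average of triplicates.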

[2] = system: MDA-MB-231; experiment: Induction of apoptosis in MDA-MB-231 breast cancer cells after 96 hr at 0.5E-6M; format: functional, Homo sapiens; procedure, shortened: as §1
[3] = system: MCF7; experiment: Inhibition of MCF-7 cell proliferation at 1E-7M; Inhibitory activity; format: functional, cell-based; settings: Homo sapiens
[4] = system: HL-60; experiment: Induction of apoptosis in HL60R leukemia cells after 24 hr r treatment at 1E-6M; format: functional, Homo sapiens; procedure, shortened: as §1
[5] = system: BT-20; experiment: Inhibition of BT-20 breast cancer cell proliferation at 1E-7 M; Inhibitory activity; format: functional, cell-based; settings: Homo sapiens
[6] = system: MDA-MB-231; experiment: Induction of apoptosis in MDA-MB-231 breast cancer cells after 96 hr at 1E-6M; format: functional, Homo sapiens; procedure, shortened: as §1
[7] = target: T1, Retinoic acid receptor RXR-alpha (Homo sapiens) (UniProt P19793); experiment: Displacement of [3H]9-cis-RA from Retinoic acid receptor RXR-alpha LBD
T1 sequence (whole entry): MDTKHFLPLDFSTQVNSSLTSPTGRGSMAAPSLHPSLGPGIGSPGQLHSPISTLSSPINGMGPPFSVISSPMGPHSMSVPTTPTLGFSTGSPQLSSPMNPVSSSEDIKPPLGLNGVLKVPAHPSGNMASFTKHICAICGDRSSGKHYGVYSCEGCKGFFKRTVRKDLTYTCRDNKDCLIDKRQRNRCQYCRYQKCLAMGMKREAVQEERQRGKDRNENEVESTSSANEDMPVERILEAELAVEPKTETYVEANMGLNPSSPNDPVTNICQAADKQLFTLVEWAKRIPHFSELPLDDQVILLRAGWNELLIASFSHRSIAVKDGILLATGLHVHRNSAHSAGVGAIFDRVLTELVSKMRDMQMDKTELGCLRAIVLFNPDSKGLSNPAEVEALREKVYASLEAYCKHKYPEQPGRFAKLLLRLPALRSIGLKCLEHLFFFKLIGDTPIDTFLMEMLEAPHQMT
Procedure, shortened: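 Bacterially expressed receptor LBDs (RARs as GST fusions, RXRα as His6 fusion; about 1.0 × 10^-8 M) incubated with 1.0 × 10^-9 M [11,12-3H2]9-cis-RA (43 Ci/mmol), with or without 1.0 × 10^-9 M unlabeled competitor. Bound and free radioligand separated by Sephadex G-50 gel filtration; mean ± SEM of three independent experiments.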

[8] = system: MDA-MB-468; experiment: Inhibition of MDA-MB-468 cell proliferation at 0.5E-6M; Inhibitory activity; format: functional, cell-based; settings: Homo sapiens
Procedure, shortened: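 MDA-MB-468 cells (1.0 × 10^5) seeded in DMEM/F12 with 5% FBS; after 24 h, 0.5 × 10^-6 M agent added, with or without 2.0 × 10^-6 M antagonist. Incubated 72 h, then proliferation read by colorimetric assay relative to the agent-alone control. Triplicates, 0.1% Me2SO.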

[9] = target: T2, Retinoic acid receptor alpha (Homo sapiens) (UniProt P10276); experiment: Transcriptional activation in CV-1 cells expressing RAR alpha at 1E-6M; format: functional, cell-based; settings: Cercopithecidae
T2 sequence (whole entry): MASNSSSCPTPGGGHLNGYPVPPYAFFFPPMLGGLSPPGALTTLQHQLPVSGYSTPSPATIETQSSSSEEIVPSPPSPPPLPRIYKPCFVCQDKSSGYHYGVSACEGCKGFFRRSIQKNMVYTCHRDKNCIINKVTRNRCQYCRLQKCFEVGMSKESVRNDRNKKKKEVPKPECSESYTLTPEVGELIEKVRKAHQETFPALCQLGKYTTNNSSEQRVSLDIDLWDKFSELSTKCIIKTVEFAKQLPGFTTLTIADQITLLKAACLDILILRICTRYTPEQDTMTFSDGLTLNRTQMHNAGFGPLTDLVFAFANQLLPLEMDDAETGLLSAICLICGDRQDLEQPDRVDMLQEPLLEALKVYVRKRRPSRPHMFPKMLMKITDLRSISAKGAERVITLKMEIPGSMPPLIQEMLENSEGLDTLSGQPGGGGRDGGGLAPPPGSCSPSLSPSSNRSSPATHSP
Procedure, shortened: (§2)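 CV-1 cells in DMEM with 10% FCS, calcium-precipitate transfected with (TREpal)2-tk-CAT plus RAR expression vector and β-gal vector. After 20 h, switched to 5% charcoal-stripped FCS and treated 24 h. CAT activity normalized to β-gal and expressed relative to 1.0 × 10^-6 M trans-RA as 100%.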

[10] = system: NCI-H460; experiment: Inhibition of H460 cell proliferation after 144 hr treatment at 1E-6M; format: functional, Homo sapiens
Procedure, shortened: (§3)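 H460 lung cancer cells grown in RPMI 1640 with 10% FCS and treated 144 h (0.1% Me2SO vehicle). Nuclei stained with DAPI and scored under fluorescence microscopy. Value is the average of triplicates.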

[11] = target: T3, Retinoic acid receptor beta (Homo sapiens) (UniProt P10826); experiment: Transcriptional activation in CV-1 cells expressing RAR beta at 1E-6M; format: functional, cell-based; settings: Cercopithecidae
T3 sequence (whole entry): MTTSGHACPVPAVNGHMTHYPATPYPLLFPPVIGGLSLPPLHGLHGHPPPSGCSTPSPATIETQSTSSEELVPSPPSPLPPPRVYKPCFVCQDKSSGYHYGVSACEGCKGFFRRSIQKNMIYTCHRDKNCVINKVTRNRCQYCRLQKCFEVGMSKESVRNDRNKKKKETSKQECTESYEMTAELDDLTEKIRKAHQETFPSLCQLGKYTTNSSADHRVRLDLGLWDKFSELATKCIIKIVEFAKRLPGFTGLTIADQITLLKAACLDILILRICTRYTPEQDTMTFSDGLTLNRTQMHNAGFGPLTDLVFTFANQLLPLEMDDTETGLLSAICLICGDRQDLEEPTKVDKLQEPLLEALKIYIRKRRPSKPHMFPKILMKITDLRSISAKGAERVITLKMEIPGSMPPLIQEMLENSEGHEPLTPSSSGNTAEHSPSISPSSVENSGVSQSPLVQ

[12] = system: NCI-H460; experiment: Inhibition of H460 cell proliferation after 144 hr treatment at 0.1E-6M; format: functional, Homo sapiens; procedure, shortened: as §3
[13] = target: T4, Retinoic acid receptor gamma (Homo sapiens) (UniProt P13631); experiment: Transcriptional activation in CV-1 cells expressing RAR gamma at 1E-6M; format: functional, cell-based; settings: Cercopithecidae; procedure, shortened: as §2
T4 sequence (whole entry): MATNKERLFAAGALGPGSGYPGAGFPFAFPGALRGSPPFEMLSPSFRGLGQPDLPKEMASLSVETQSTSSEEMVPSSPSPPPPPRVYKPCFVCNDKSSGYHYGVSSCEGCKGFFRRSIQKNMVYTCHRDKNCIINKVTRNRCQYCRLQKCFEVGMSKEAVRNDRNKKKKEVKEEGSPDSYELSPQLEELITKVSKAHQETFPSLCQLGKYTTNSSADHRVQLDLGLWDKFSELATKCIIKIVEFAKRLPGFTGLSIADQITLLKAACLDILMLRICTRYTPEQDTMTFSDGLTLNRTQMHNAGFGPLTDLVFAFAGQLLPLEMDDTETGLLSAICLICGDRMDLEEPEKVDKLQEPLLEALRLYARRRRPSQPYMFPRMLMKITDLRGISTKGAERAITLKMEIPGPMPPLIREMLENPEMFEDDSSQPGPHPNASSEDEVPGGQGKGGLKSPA

[14] = system: LNCaP; experiment: Suppression of LNCaP prostate cancer cell apoptosis induced by 1E-6M 5-Cl-AHPN; From 31% to 15%; format: functional, Homo sapiens
Procedure, shortened: (§4)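 H460 and LNCaP cells (RPMI 1640, 10% FCS) treated 36 h with 1.0 × 10^-6 M inducer alone or with 1.0 × 10^-6 M antagonist. Cells trypsinized, fixed in 3.7% paraformaldehyde, stained with DAPI (50 µg/mL), and apoptotic nuclear morphology scored by fluorescence microscopy. Apoptosis = apoptotic/total cells × 100.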

[15] = system: NCI-H460; experiment: Suppression of H460 lung cancer cell apoptosis induced by 1E-6M 5-Cl-AHPN; From 34% to 9%; format: functional, Homo sapiens; procedure, shortened: as §4

| Displacement [7] [%] | Transcriptional activation [9] [%] | Transcriptional activation [11] [%] | Transcriptional activation [13] [%] | SMILES | Apoptosis [1] [%] | Apoptosis [2] [%] | inhibition [3] | Apoptosis [4] [%] | inhibition [5] | Apoptosis [6] [%] | inhibition [8] | Inhibition [10] [%] | Inhibition [12] [%] | Suppression [14] [%] | Suppression [15] [%] |
| --- | --- | --- | --- | --- | --- | --- | --- | --- | --- | --- | --- | --- | --- | --- | --- |
| – | – | – | – | Cc1c(-c2ccc(O)c(C34CC5CC(CC(C5)C3)C4)c2)ccc2cc(C(=O)O)ccc12 | 29 | 14 | Inhibitory activity | 70 | Inhibitory activity | – | – | – | – | – | – |
| – | – | – | – | Cc1cc(/C=C/C(=O)O)ccc1-c1ccc(O)c(C23CC4CC(CC(C4)C2)C3)c1 | 10 | 5 | – | 95 | – | 30 | – | – | – | – | – |
| 16 | – | – | – | O=C(O)/C=C/c1ccc(-c2ccc(O)c(C34CC5CC(CC(C5)C3)C4)c2)c(Cl)c1 | 51 | 31 | – | 94 | – | 43 | Active | – | – | – | – |
| – | 21 | 78 | 88 | O=C(O)c1ccc2cc(-c3ccc(O)c(C45CC6CC(CC(C6)C4)C5)c3)ccc2c1 [O-DEMETHYLATED ADAPALENE] | 78 | 26 | – | 98 | – | 46 | – | 80 | 20 | – | – |
| – | 8 | 85 | 103 | O=C(O)/C=C/c1ccc(-c2ccc(O)c(C34CC5CC(CC(C5)C3)C4)c2)cc1 [ADAROTENE] | 90 | 53 | – | 98 | – | 58 | – | – | – | – | – |
| – | – | – | – | O=C(O)c1ccc2c(Cl)c(-c3ccc(O)c(C45CC6CC(CC(C6)C4)C5)c3)ccc2c1 | 62 | 21 | – | 94 | – | 41 | – | 71 | 56 | – | – |
| – | – | – | – | CC(=O)NCCCOc1cc(/C=C/C(=O)O)ccc1-c1ccc(O)c(C23CC4CC(CC(C4)C2)C3)c1 | 0 | 0 | – | 0 | – | 1 | – | – | – | 15 | 9 |
| – | – | – | – | CCOc1cc(/C=C/C(=O)O)ccc1-c1ccc(O)c(C23CC4CC(CC(C4)C2)C3)c1 | 0 | – | – | 29 | – | – | – | 52 | 14 | – | – |
